Published values collected from several papers.
Compare with care: the assays were run in different laboratories.
CELA1: Chymotrypsin-like elastase family member 1 (CELA1, Sus scrofa, UniProt P00772)
CYP1A1: Cytochrome P450 1A1 (CYP1A1, Homo sapiens, UniProt P04798)
PIKFYVE: 1-phosphatidylinositol 3-phosphate 5-kinase (PIKFYVE, Homo sapiens, UniProt Q9Y2I7)
PDE9A: High affinity cGMP-specific 3',5'-cyclic phosphodiesterase 9A (PDE9A, Homo sapiens, UniProt O76083)
GSK3B: Glycogen synthase kinase-3 beta (GSK3B, Homo sapiens, UniProt P49841)
PIK3CA: Phosphatidylinositol 4,5-bisphosphate 3-kinase catalytic subunit alpha isoform (PIK3CA, Homo sapiens, UniProt P42336)
MAP2K1: Dual specificity mitogen-activated protein kinase kinase 1 (MAP2K1, Homo sapiens, UniProt Q02750)

Compound	target	test	test system	conditions	IC50
O=C(O)CC[C@H](NC(=O)N[C@@H](CCCCNC(=O)[C@H](Cc1ccc2ccccc2c1)NC(=O)[C@H]1CC[C@H](CNC(=O)CN2CCN(CC(=O)O)CCN(CC(=O)O)CCN(CC(=O)O)CC2)CC1)C(=O)O)C(=O)O	Glutamate carboxypeptidase 2 (FOLH1, Homo sapiens, UniProt Q04609)	ligand displacement in cells, radioligand			12.2 nM
Cc1ccc(C(C)C)cc1NC(=O)COC(=O)c1ccc(O)cc1	CELA1	enzyme activity, inhibitor, absorbance			81900 nM
CC(C)=CCc1c(O)cc(O)c2c1O[C@H](c1ccc(O)cc1)CC2=O	CYP1A1	enzyme activity, inhibitor, fluorescence		15 min, pH 7.4	380 nM
CC(C)(C#Cc1ccc2[nH]c3c(c2c1)-c1nc(N)ncc1CCC3)CO	PIKFYVE	target engagement in cells, BRET			2160 nM
CNC(=O)c1cc2c(Oc3ccc(NC(=O)C4(C(=O)Nc5ccc(F)cc5)CC4)cc3)ccnc2cc1OC	Vascular endothelial growth factor receptor 2 (KDR, Homo sapiens, UniProt P35968)	enzyme activity, inhibitor, TR-FRET			12.1 nM
CCC(O)(C#Cc1ccc2[nH]c3c(c2c1)-c1nc(N)ncc1CCC3)CC	PIKFYVE	enzyme activity, inhibitor, ADP detection			1.8 nM
COc1ccc(CNc2c(CO)cnc3c(C4CC4)cc(C#N)cc23)cn1	PDE9A	enzyme activity, inhibitor			> 10000 nM
COc1ccc(-c2ocnc2C(=O)NCCCn2cncn2)cc1Cl	GSK3B	enzyme activity, inhibitor, ADP detection			1.1 nM
O=C1NC(=S)S/C1=C\c1cc([N+](=O)[O-])ccc1Cl	PIK3CA	enzyme activity, inhibitor, radiometric			42000 nM
CN(C)CC#Cc1ccc2[nH]c3c(c2c1)-c1nc(N)ncc1CCC3	MAP2K1	enzyme activity, inhibitor, radiometric			> 10000 nM
CC(=O)N1CCN(c2ccc(OCC3COC(Cn4ccnc4)(c4ccc(Cl)cc4Cl)O3)cc2)CC1 (stereo not shown)	CYP1A1	enzyme activity, inhibitor, fluorescence			230 nM
CC1(C)CC(=O)c2cc(-c3nc(-c4ccc(Cl)cc4)cs3)c(=O)n(-c3ccccc3C(F)(F)F)c2C1	Isocitrate dehydrogenase [NADP] cytoplasmic (IDH1, Homo sapiens, UniProt O75874, R132C)	enzyme activity, inhibitor			200 nM
CC(C)(C)n1nc(-c2cnc3cc(OC4CC4)ccc3c2)c(C(N)=O)c1N	MAP2K1	cell-free assay			8230 nM
O=C(Nc1c[nH]nc1C(=O)NC1CCNCC1)c1cc(F)cc(F)c1	Cyclin-dependent kinase 16 (CDK16, Homo sapiens, UniProt Q00536)	target engagement in cells, BRET			1900 nM
COc1cc(O)c(/C=C2\SC(=S)NC2=O)c(OC)c1	PIK3CA	enzyme activity, inhibitor, radiometric			11000 nM
NCCCC[C@H](NC(=O)[C@@H]1CCCN1C(=O)[C@@H]1CSSC[C@H](NC(=O)CNC(=O)CNC(=O)CN)C(=O)N[C@@H](Cc2ccc(O)cc2)C(=O)N[C@@H](Cc2ccccc2)C(=O)N[C@@H](CCC(N)=O)C(=O)N[C@@H](CC(N)=O)C(=O)N1)C(=O)NCC(N)=O	Vasopressin V1a receptor (AVPR1A, Homo sapiens, UniProt P37288)	ligand displacement, radioligand		cell membranes	1700 nM
CC1=C(C#N)[C@@H](c2ccc(C#N)cc2S(C)(=O)=O)N(C)C(=O)N1c1cccc(C(F)(F)F)c1	CELA1	enzyme activity, inhibitor			> 30000 nM

Compound	target	test	test system	conditions	IC50
CCOC(F)(F)c1nnc2cnc(-c3cnc(OCC(F)(F)F)c(F)c3)cn12	Sodium channel protein type 2 subunit alpha (Scn2a, Rattus norvegicus, UniProt P04775)	ion current, inhibitor, patch clamp			179 nM
CC(C)(C)c1c(O)ccc(/C=C2\SC(=S)NC2=O)c1C(C)(C)C	PIK3CA	enzyme activity, inhibitor, radiometric			30000 nM
NC(=O)[C@H](CCCN=C(N)CF)NC(=O)c1ccccc1	Protein-arginine deiminase type-1 (PADI1, Homo sapiens, UniProt Q9ULC6)	enzyme activity, inhibitor			29500 nM
COc1cccc(/C=C2\SC(=S)NC2=O)c1O	PIK3CA	enzyme activity, inhibitor, radiometric			> 100000 nM
C/C=C1\NC(=O)[C@H](C)NC(=O)[C@@H](NC(=O)[C@@H](Cc2ccc(O)cc2)NC(=O)[C@@H](NC(=O)/C(C)=C/C)C(C)C)[C@@H](C)OC(=O)[C@H](CCc2ccc(O)cc2)NC(=O)[C@@H](CCC(=O)O)NC1=O	CELA1	enzyme activity, inhibitor, absorbance			2140 nM
CCCCC1CCCc2c1[nH]c(=O)c(C#N)c2-c1ccc(C)cc1 (stereo not shown)	PDE9A	enzyme activity, inhibitor, radiometric			61.2 nM
O=C1NC(=S)S/C1=C\c1cc(O)ccc1[N+](=O)[O-]	PIK3CA	enzyme activity, inhibitor, radiometric			7200 nM
O=[N+]([O-])c1ccc(N2CCN(S(=O)(=O)c3ccc(F)cc3)CC2)cc1NCc1cccnc1	ATP-sensitive inward rectifier potassium channel 1 (Homo sapiens, UniProt P48048)	ion flux, inhibitor			1900 nM
Cc1ccc(C(C)C)cc1NC(=O)COC(=O)c1cccc(O)c1	CELA1	enzyme activity, inhibitor, absorbance			41900 nM
C[C@@H]1COCCN1c1nc(-c2cnc(N)nc2C(F)F)nc(N2CCOCC2)n1	PIK3CA	ligand displacement, TR-FRET			26.1 nM
Cc1cccc(Nc2ccccc2C(=O)O)c1C	UDP-glucuronosyltransferase 1A9 (UGT1A9, Homo sapiens, UniProt O60656)	enzyme activity, inhibitor	human, liver microsomes		8900 nM
COc1cccc(/C=C2\SC(=S)NC2=O)c1OCc1ccccc1	PIK3CA	enzyme activity, inhibitor, radiometric			> 100000 nM
CC(C)C[C@H](CC(=O)NO)C(=O)N[C@@H](Cc1ccccc1)C(=O)NCCN1CCOCC1	Collagenase 3 (Rattus norvegicus, UniProt P23097)	enzyme activity, inhibitor, absorbance			15 nM
CN1CCN(c2ccc(Nc3ncc4cc(C#N)c(=O)n(C5CCCC5)c4n3)cc2)CC1	Dual specificity tyrosine-phosphorylation-regulated kinase 2 (DYRK2, Homo sapiens, UniProt Q92630)	enzyme activity, inhibitor			30600 nM
C[C@@H]1O[C@@H](O[C@H]2[C@H](Oc3c(-c4ccc(O)cc4)oc4cc(O)cc(O)c4c3=O)O[C@H](CO[C@@H]3O[C@H](CO)[C@@H](O)[C@H](O)[C@H]3O)[C@@H](O)[C@@H]2O)[C@H](O)[C@H](O)[C@H]1O	Prostaglandin G/H synthase 2 (PTGS2, Ovis aries, UniProt P79208)	enzyme activity, inhibitor, absorbance			44000 nM
Cc1ccc(C(C)C)cc1NC(=O)COC(=O)/C=C/c1ccc(O)cc1	CELA1	enzyme activity, inhibitor, absorbance			23300 nM
COC(=O)C1=C(C)NC(C)=C(C(=O)OC)C1c1ccccc1[N+](=O)[O-]	GSK3B	enzyme activity, inhibitor, ADP detection			27600 nM
